Assay outcomes deposited in PubChem by several laboratories.
core dimer inh: HCV core protein dimerization inhibition; TR-FRET GST/Flag-core106 dimerization, 1536-well; inhibition, % at 5 µM; 0.33% of 300,000 active;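 active = inhibition above the mean of all tested compounds plus 3 SD, set per screening campaign, cut at about 45% in these data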
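System – GST-tagged and Flag-tagged HCV core protein residues 1-106 · Repeats – one well for each compound · Technique – TR-FRET 671 and 617 nm emission · Doses – one concentration, 5 µM, in 0.5% DMSO · Times – 4 h, 22.5 °C incubation · Also added – Eu donor and XL665 acceptor anti-tag antibodies · Measure – percent inhibition of core106 dimerization signal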
HCV NS3 hel inh: inhibitors of Hepatitis C virus NS3 helicase; AID 1800; 0.56% of 290,000 active; inhibition, % at 10.9 µM; NS3 helicase DNA unwinding, Cy5 molecular beacon fluorescence;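 active = inhibition above the mean of all tested compounds plus 3 SD, set per campaign, cut at about 35% in these data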;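 also: 0% = DMSO wells and 100% = thioflavine S control wells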
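Material: hepatitis C virus NS3 helicase domain fragment enzyme; measured by: Cy5 fluorescence, 0 and 60 min reads; control set: DMSO and thioflavine S; incubation: 60 min unwinding reaction at 25 °C after ATP addition; read-out basis: % inhibition from 60/0 min fluorescence ratio, DMSO 0%, thioflavine S 100%; repeats: singlicate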
GPR7 antag: antagonists of human GPR7 (neuropeptides B/W receptor 1). AID 1861. GPR7-expressing cells, fluorescence antagonist assay. inhibition, % at 4.4 µM. P48145. 1.1% of 290,000 active; in the data active = inhibition above about 16%, passing the limit was not always enough;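 also: cells stimulated with the agonist NPW; 0% = agonist with vehicle and 100% = vehicle without agonist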
Target sequence (P48145 whole entry, looked up): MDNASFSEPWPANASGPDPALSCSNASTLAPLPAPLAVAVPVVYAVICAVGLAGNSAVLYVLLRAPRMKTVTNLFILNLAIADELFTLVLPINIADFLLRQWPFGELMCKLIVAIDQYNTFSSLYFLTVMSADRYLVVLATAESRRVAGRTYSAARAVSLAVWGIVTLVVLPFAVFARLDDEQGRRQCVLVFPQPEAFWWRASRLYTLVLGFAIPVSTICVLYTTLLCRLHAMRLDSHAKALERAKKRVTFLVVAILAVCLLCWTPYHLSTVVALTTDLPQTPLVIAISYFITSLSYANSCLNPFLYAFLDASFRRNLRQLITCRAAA
FID counter: fluorescent intercalator displacement, NS3 helicase counter-screen. DNA fluorescent intercalator displacement, fluorescence. inhibition, % at 7.9 µM. 0.17% of 290,000 active. AID 1845; in the data active = inhibition above about 37%;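 also: 0% = vehicle and 100% = reference compound; higher means more ethidium bromide displaced from hairpin DNA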
pCIP destab: compounds decreasing mouse p/CIP protein stability | Q05BA5 | F442A p/CIP-EGFP cells, EGFP fluorescence, 16 h | decrease of EGFP signal, % at 10 µM | 0.01% of 290,000 active | AID 1984;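 active = EGFP signal decrease of at least 30% at 10 µM or well 3 SD below plate mean, unless failing retest; inactive = the rest, including hits failing retest or dose response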
Numbers without * were called inactive; . = not tested or not shown. A selection: hits, their analogues and other compounds. The true share with any hit is near 1.9%.

SMILES | core dimer inh | HCV NS3 hel inh | GPR7 antag | FID counter | pCIP destab
COc1ccc(CC(=O)NCC(=O)Nc2ccccc2Br)cc1 | -16 | -7 | -15 | -10 | -4
O=C(NCCc1c[nH]c2ccccc12)c1ccc(-n2cnnn2)cc1 | 6 | -2 | 3 | -1 | -14
CCOC(=O)Cc1csc(N/N=C/c2ccccc2)n1 | -2 | 1 | -2 | -15 | 2
CC(C)CCSc1nc(N)c(C#N)cc1C#N | 64* | 0 | -14 | -2 | -13
Clc1ccc(OCCN2CCN(c3ncnc4sccc34)CC2)cc1 | -4 | -8 | 20* | -14 | -30
O=C(CCCN1C(=O)/C(=C\c2ccco2)SC1=S)Nc1ccc2ccccc2c1 | 46* | 21 | -11 | -5 | 0
C#CCOCCOCCOCCNc1nc(N2CCN(C(=O)[C@H](Cc3cc4ccccc4[nH]3)n3cc([C@@H](N)C(C)CC)nn3)CC2)nc(N2CCN(C(=O)[C@H](CCCCN)n3cc([C@@H](N)CO)nn3)CC2)n1 (some centres not stated) | -11 | -67 | -15 | 55* | -11
CC(=O)Nc1cccc(C(=O)/C=C/c2ccc(/C=C/C(=O)c3cccc(NC(C)=O)c3)cc2)c1 | 4 | 9 | -6 | 2 | -2
CCOC(=O)C1CCN(C(=O)Nc2ccc3nc(-c4ccco4)c(-c4ccco4)nc3c2)CC1 | 72* | 6 | -13 | -24 | -2
COc1ccc(OCC(=O)Nc2cc(NC(=O)c3ccco3)ccc2OC)cc1 | -9 | 1 | -7 | -26 | -19
COc1ccc(/C=C2\N=C(C)OC2=O)cc1OC(C)=O | . | 17 | -13 | -5 | 1
CC1(C(=O)Nc2c(F)c(F)c(F)c(F)c2F)CC1(Br)Br (configuration not stated) | -2 | 1 | -11 | -2 | -5
COc1ccc(-c2nnn(CC(=O)N(Cc3ccccc3Cl)C(C(=O)NCC3CCCO3)c3ccco3)n2)cc1 (configuration not stated) | 3 | -6 | -10 | -5 | -6
CCN(CC)CCCNc1nc2cc(OC)c(OC)cc2c2nc(-c3cccnc3)nn12 | 1 | 12 | -8 | 24 | 18
COc1cccc(C2c3[nH]c4ccccc4c3C[C@H]3C(=O)N(c4ccccc4C(=O)NCCCN4CCOCC4)C(=O)N23)c1 (some centres not stated) | -9 | -94 | 19 | 45* | 8
COCCN(CC1CCCN(C2Cc3ccccc3C2)C1)C(=O)CSC (configuration not stated) | -9 | 22 | -1 | -8 | -13
CC(Nc1cccc2ccccc12)C(=O)N/N=C/c1ccc([N+](=O)[O-])cc1 (configuration not stated) | -1 | -13 | 0 | 0 | -7
COc1ccc(NC(=O)C2CC(=O)N=C(N)S2)cc1 (configuration not stated) | 1 | 5 | -5 | 5 | -11
Cc1cc(C)n(-c2cc(N3CCN(S(=O)(=O)c4ccc5ccccc5c4)CC3)ccc2[N+](=O)[O-])n1 | 54* | -9 | -5 | -21 | -12
O=C(c1ccc(Cl)c(S(=O)(=O)N2CCCCCC2)c1)N1CCN(c2ccccn2)CC1 | 6 | -6 | 21* | -33 | 4
Cc1ccc(-c2c3c(nc4sc(C(N)=O)c(N)c24)CCCC3)o1 | -7 | 16 | -14 | -5 | -14
Cc1cccc(N2C(=NC(=O)c3ccccc3)SC3CS(=O)(=O)CC32)c1 (configuration not stated) | -7 | -3 | -3 | -33 | -13
Cc1ccc(OCC(O)Cn2c(=N)n(CCN3CCOCC3)c3ccccc32)cc1 (configuration not stated) | -1 | -3 | -4 | 13 | -3
COc1ccc(NC(=S)N(CCc2c(C)[nH]c3ccc(C)cc23)Cc2ccco2)cc1 | 7 | -22 | 20* | -4 | 1
O=C(N/N=C/c1cc([N+](=O)[O-])ccc1O)c1ccc(COc2ccc3c(c2)CCC3)o1 | . | -17 | -11 | -26 | 0
SMILES | core dimer inh | HCV NS3 hel inh | GPR7 antag | FID counter | pCIP destab
O=C(NCC(=O)N(c1ccccc1F)C(C(=O)NC1CCCC1)c1ccco1)c1ccco1 (configuration not stated) | 0 | -1 | -19 | -20 | 7
O=C(CN1CCCC1)Nc1ccc(-c2nc3cc(NC(=O)CN4CCCC4)ccc3o2)cc1 | -2 | -12 | -7 | 47* | -9
S=C1NC2=C(CCC/C2=C\c2ccccc2)C(c2ccccc2)N1 (configuration not stated) | 16 | -11 | 5 | -10 | -7
COc1cc(-c2noc(C)c2/C=C/c2ccc(C(=O)O)cc2)cc(OC)c1OC | -4 | 23 | 5 | -36 | 14
O=C(/C=C/c1ccco1)Nc1cccc(NC(=O)/C=C/c2ccco2)n1 | 49* | 26 | -8 | -18 | -6
O=C(NCCc1ccccc1)c1ccc2nc(-c3ccco3)c(-c3ccco3)nc2c1 | 65* | 23 | 6 | -18 | -1
COc1ccccc1NS(=O)(=O)c1cccc(C(=O)NCC(c2ccc(F)cc2)N2CCOCC2)c1 (configuration not stated) | 0 | . | . | . | .
C#CCOCCOCCOCCNc1nc(N2CCN(C(=O)[C@H]([C@@H](C)CC)n3cc([C@@H](N)CO)nn3)CC2)nc(N2CCN(C(=O)[C@H](CCCCN)n3cc([C@@H](N)C(C)CC)nn3)CC2)n1 (some centres not stated) | 3 | -54 | -18 | 52* | -13
